PRMT1 inh = PRMT1 methyltransferase inhibitors, primary screen, biochemical, fluorescence polarization | actives 1.3% (n = 370,000) | AID 652257, 2013 | Protein arginine N-methyltransferase 1 (Homo sapiens), Q99873 | recombinant PRMT1, activity-based probe fluorescence polarization | inhibition, % at 2.79 µM;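 active means inhibition above about 21% made by adding two undisclosed values, limit read from the data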
SIAE inh = human SIAE inhibitors, primary screen, biochemical, fluorescence polarization, FP-Rh probe, 1536-well HTS | Sialate O-acetylesterase (Homo sapiens), Q9HAT2 | SIAE FP-Rh probe binding | inhibition, % at 9.66 µM | actives 0.69% (n = 370,000) | AID 1053197, 2014;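 active means inhibition above a cutoff: mean of compounds within the control limits plus 3 SD of those, cut at about 17% in these data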
rCAG binder = binders of r(CAG) RNA repeats, primary screen, biochemical, fluorescence. r(CAG) RNA repeat, TO-PRO-1 dye displacement fluorescence. inhibition, % at 3 µM. actives 1.3% (n = 370,000). AID 651821, 2012;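 active means inhibition above the plate cutoff, the mean of all test compounds on that plate plus 3 SD, cut at about 35% in these data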;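 further: higher means more dye released from RNA so lower well fluorescence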
HTRA1 inh = HTRA1 serine protease inhibitors, primary screen, biochemical, fluorescence polarization, HTS | Q92743 | recombinant HTRA1, FP-rhodamine activity-based probe | inhibition, % at 5.96 µM | actives 0.5% (n = 340,000) | AID 504803, 2011; in the data active means inhibition above about 36%
Target sequence (Q92743 whole entry, looked up): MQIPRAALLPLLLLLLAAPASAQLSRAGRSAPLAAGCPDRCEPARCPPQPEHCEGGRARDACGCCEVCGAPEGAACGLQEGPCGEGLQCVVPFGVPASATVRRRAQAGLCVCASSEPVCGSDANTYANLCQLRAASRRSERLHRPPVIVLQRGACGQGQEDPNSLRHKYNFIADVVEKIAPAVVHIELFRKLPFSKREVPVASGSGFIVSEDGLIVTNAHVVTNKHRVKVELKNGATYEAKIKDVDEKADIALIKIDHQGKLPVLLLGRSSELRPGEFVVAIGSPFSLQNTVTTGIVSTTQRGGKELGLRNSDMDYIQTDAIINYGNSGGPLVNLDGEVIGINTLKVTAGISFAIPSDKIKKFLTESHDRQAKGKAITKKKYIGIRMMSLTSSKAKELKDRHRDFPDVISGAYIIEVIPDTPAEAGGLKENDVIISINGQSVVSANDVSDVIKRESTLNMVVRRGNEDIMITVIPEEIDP
mABHD4 FP = ABHD4 inhibitors, primary screen, biochemical, fluorescence polarization, mouse | (Lyso)-N-acylphosphatidylethanolamine lipase (Mus musculus), Q8VD66 | purified mABHD4, FP-Rh probe fluorescence polarization | inhibition, % at 8.92 µM | actives 0.54% (n = 370,000) | AID 720543, 2013;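 active means inhibition exceeding the mean over every tested compound plus 3 SD, cut at about 30% in these data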
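Assay system: mABHD4 protein; medium: HEPES pH 7.0, NaCl, Pluronic buffer; dosing: 8.92 µM, single dose; schedule: 45 min + 60 min at 25 °C; signal: FP readout, ex 525 nm / em 598 nm; read-out: normalized percent inhibition of probe labeling; repeats: single replicate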
rCAG binder conf = small molecules binding CAG repeat RNA – biochemical, fluorescence, confirmation | shares compounds with rCAG binder | r(CAG) RNA repeat, TO-PRO-1 dye displacement fluorescence | inhibition, % at 3 µM | actives 70% (n = 4,300);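 active means inhibition above a per-plate cutoff, the mean inhibition of sample wells plus 3 SD, cut at about 35% in these data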;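 further: loss of TO-PRO-1 fluorescence as compound displaces dye from 1x1 AA loop RNA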
DNA CAG counter = displacement of TO-PRO-1 from CAG DNA duplex, counter-screen for rCAG RNA repeat binder project, biochemical, fluorescence, TO-PRO-1 dye, d(CAG) DNA oligo; shares compounds with rCAG binder; d(CAG) DNA oligo TO-PRO-1 dye displacement; inhibition, % at 3 µM; actives 94% (n = 4,300); AID 652068, 2013;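 active means inhibition above its plate's cutoff, the mean test-well inhibition plus 3 SD, cut at about 4.8% in these data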;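 further: hits displace the dye from DNA and so lower well fluorescence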
DNA CAG DR = inhibitors of DNA CAG/GTC TO-PRO-1 complex, dose response, counter-screen for rCAG RNA repeat binder project, biochemical, fluorescence, TO-PRO-1 dye; AID 686960, 2013; shares compounds with rCAG binder; IC50, µM; DNA CAG/GTC duplex TO-PRO-1 dye displacement fluorescence; actives 20% (n = 250); in the data active means IC50 below about 10 µM
Hits are given with their value; i = inactive; nt = no result shown. Most compounds without a hit are left out; they make up all but 3.3% or so of the library.

SMILES	PRMT1 inh	SIAE inh	rCAG binder	HTRA1 inh	mABHD4 FP	rCAG binder conf	DNA CAG counter	others
CCOc1cccc(/C=C2\NC(=S)N(c3ccccc3)C2=O)c1O	i	i	38	i	i	i	6.2
CCCC1CCC2(CC1)CCC2OC(=S)Nc1cccc(C(F)(F)F)c1 (stereo unspecified)	i	i	nt	nt	i	nt	nt
CCOc1ccc(S(=O)(=O)Nc2ccccc2C(=O)NCc2ccco2)cc1	i	i	i	i	i	nt	nt
CSc1ccc(CNC(=O)C2(C)CCCN2CC(C)C)cc1 (stereo unspecified)	i	i	i	nt	i	nt	nt
COc1ccc(C(=O)O)cc1S(=O)(=O)Nc1cc(Cl)ccc1N1CCOCC1	i	i	i	i	i	nt	nt
CCCC(C)C(=O)NC1CCCCN(C)C1=O (stereo unspecified)	i	i	i	nt	i	nt	nt
Cc1noc(NS(=O)(=O)c2ccc(NC(=O)/C=C/c3ccccc3)cc2)c1C	i	i	39	i	i	37	6.7
CCOc1ccc(C(N)=O)cc1OC	i	i	i	i	i	nt	nt
O=C(CNS(=O)(=O)c1ccc(F)cc1)N1CCN(c2ccccn2)CC1	i	i	i	nt	i	nt	nt
O=C(O)CSC1CC(=O)N(c2cccc(Cl)c2)C1=O (stereo unspecified)	i	i	i	i	i	nt	nt
CC1(C(=O)NS(=O)(=O)c2ccc(Cl)cc2)CCN1C(=O)Cc1ccc(-c2ccccc2)cc1 (stereo unspecified)	i	i	66	nt	i	64	23
CCCNc1nc2ccccc2c(=O)[nH]1	i	i	i	i	i	nt	nt
Cc1cc(NS(=O)(=O)c2ccc(NC(=S)NC(=O)c3ccc(C(C)(C)C)cc3)cc2)no1	i	i	i	i	i	nt	nt
Cc1ccc(S(=O)(=O)NN2C(=O)c3ccccc3NC2c2ccco2)cc1 (stereo unspecified)	i	i	i	nt	i	nt	nt
Cc1ccc(C2C(/C=C3/SC(=S)NC3=O)=C(c3cccs3)Oc3ccccc32)cc1 (stereo unspecified)	i	i	80	i	i	83	51
COc1cc(/C=C2\C(=O)N(c3ccc(NC(C)=O)cc3)N=C2c2ccccc2)ccc1O	i	i	82.8	i	i	70.1	31.3	DNA CAG DR=i
CN(C)c1ccc(CC(=O)N2CCCC(c3cc(C(=O)Nc4ccc(C(C)(C)C)cc4)no3)C2)cc1 (stereo unspecified)	i	i	i	nt	i	nt	nt
C=CCn1c(COc2ccccc2)nnc1SCC(=O)Nc1ccc(Oc2ccccc2)cc1	i	i	i	nt	i	nt	nt
Cc1noc(NS(=O)(=O)c2ccc(NC(=O)C(CC(C)C)N3C(=O)c4ccccc4C3=O)cc2)c1C (stereo unspecified)	i	i	63	i	i	45	15
CC(NCc1ccc(OCC(N)=O)cc1)C12CC3CC(CC(C3)C1)C2 (stereo unspecified)	i	i	i	i	i	nt	nt
Cc1ccc(C(=O)CSc2nnc3n2CCCCC3)s1	i	i	i	i	i	nt	nt
O=C(NC(=S)Nc1ccc(S(=O)(=O)Nc2nccs2)cc1)c1ccc(F)cc1	i	i	52.9	i	i	37.9	13.8
COc1ccc(S(=O)(=O)NC(=O)C2(C)CCN2C(=O)Cc2ccc(-c3ccccc3)cc2)cc1 (stereo unspecified)	i	i	46	nt	i	44	16
O=C(Nc1ccc(Cl)cc1)Nc1ccccc1C(=O)O	i	i	i	i	i	nt	nt
O=C(CSc1nnc(CCCOc2ccc(Cl)cc2Cl)o1)Nc1ccc(C(=O)O)cc1	i	i	41.7	i	i	i	5.0
SMILES	PRMT1 inh	SIAE inh	rCAG binder	HTRA1 inh	mABHD4 FP	rCAG binder conf	DNA CAG counter	others
COC(=O)[C@@H](Cc1ccc(O)cc1)NC(=O)[C@H]1O[C@@H](n2cnc3c(=O)[nH]c(N)nc32)[C@H](O)[C@@H]1O	i	i	i	nt	i	nt	nt
COc1ccc(S(=O)(=O)N2CCCCC2)cc1NS(=O)(=O)c1cc(Cl)ccc1Cl	i	i	36	i	i	39	10
CCc1ccc(NC(=O)C(CC)Sc2nc3ccsc3c(=O)n2CCC(=O)O)cc1 (stereo unspecified)	i	i	37.9	i	i	i	4.4
Cc1ccccc1S(=O)(=O)Nc1nc2ccccc2nc1N1CCc2ccccc2C1	i	i	35.4	i	i	45.1	14.8
CCc1nnc(NS(=O)(=O)c2ccc(NC(=S)NC(=O)c3ccc(OC)cc3)cc2)s1	i	i	70.5	i	i	66.6	33.4
C=CCOc1cccn2c(N(C=O)Cc3ccccc3)c(CC)nc12	i	i	i	nt	i	nt	nt
CCOc1cccc(NC(=O)CSc2sc3c(O)cc(=O)[nH]c3c2C#N)c1	i	i	38.7	i	i	i	9.4
COCCCn1c(=NC(=O)c2ccncc2)c(C#N)cc2c(=O)n3cccc(C)c3nc21	i	i	i	i	i	nt	nt
CCOC(=O)c1sc(NC(=O)Nc2ccc(F)cc2)nc1C	i	i	47	i	i	i	23
N=C1/C(=C\c2ccc(-c3ccc(C(=O)O)cc3)o2)C(=O)N=C2SC=C(c3ccccc3)N12	i	i	i	i	i	nt	nt
COc1cc(/C=C(\C#N)c2nc3ccc(C)cc3[nH]2)c([N+](=O)[O-])cc1OC	i	i	i	i	i	nt	nt
S=c1[nH]nc(COc2ccccc2)n1/N=C/c1ccc(Cl)cc1	i	i	44.0	i	i	i	7.4
CCCC(=O)Nc1nc2ccc(OCC)cc2s1	i	i	i	i	i	nt	nt
COC(=O)C1CN(Cc2ccc(OC)cc2)CCS(=O)(=O)N1Cc1ccccc1 (stereo unspecified)	i	i	i	nt	i	nt	nt
Cc1nc(NS(=O)(=O)c2ccc(Cl)s2)c2c3c(sc2n1)CCCC3	i	i	77.8	i	i	55.5	19.3
CCN(c1cccc(C)c1)S(=O)(=O)c1nnc(NC(=O)c2ccco2)s1	i	i	38.8	i	i	i	6.5
O=C(/C=C/c1ccc(Br)cc1)Nc1ccc(S(=O)(=O)Nc2ncccn2)cc1	i	i	38	i	i	i	5.9
COc1ccc(C=C2SC(=S)N(CCCC(=O)Nc3ccc(C(=O)O)c(O)c3)C2=O)cc1OC	i	i	80.5	nt	i	75.2	40.6
